Blank lines part the entries; values can stand above or below the compound they belong to. Calls of active or inactive are those of the source. The calls are words filed in the database; no cut-off is given here.
Experiments:
[1] = molecular target: T1, Vascular endothelial growth factor receptor 2 (Homo sapiens, UniProt P35968); experiment: Inhibition of VEGFR2 in HUVEC cells assessed as reduction in Src phosphorylation at 20 to 40 nM incubated for 48 hrs by Western blot analysis; format: cell-based
T1 sequence (P35968 whole entry): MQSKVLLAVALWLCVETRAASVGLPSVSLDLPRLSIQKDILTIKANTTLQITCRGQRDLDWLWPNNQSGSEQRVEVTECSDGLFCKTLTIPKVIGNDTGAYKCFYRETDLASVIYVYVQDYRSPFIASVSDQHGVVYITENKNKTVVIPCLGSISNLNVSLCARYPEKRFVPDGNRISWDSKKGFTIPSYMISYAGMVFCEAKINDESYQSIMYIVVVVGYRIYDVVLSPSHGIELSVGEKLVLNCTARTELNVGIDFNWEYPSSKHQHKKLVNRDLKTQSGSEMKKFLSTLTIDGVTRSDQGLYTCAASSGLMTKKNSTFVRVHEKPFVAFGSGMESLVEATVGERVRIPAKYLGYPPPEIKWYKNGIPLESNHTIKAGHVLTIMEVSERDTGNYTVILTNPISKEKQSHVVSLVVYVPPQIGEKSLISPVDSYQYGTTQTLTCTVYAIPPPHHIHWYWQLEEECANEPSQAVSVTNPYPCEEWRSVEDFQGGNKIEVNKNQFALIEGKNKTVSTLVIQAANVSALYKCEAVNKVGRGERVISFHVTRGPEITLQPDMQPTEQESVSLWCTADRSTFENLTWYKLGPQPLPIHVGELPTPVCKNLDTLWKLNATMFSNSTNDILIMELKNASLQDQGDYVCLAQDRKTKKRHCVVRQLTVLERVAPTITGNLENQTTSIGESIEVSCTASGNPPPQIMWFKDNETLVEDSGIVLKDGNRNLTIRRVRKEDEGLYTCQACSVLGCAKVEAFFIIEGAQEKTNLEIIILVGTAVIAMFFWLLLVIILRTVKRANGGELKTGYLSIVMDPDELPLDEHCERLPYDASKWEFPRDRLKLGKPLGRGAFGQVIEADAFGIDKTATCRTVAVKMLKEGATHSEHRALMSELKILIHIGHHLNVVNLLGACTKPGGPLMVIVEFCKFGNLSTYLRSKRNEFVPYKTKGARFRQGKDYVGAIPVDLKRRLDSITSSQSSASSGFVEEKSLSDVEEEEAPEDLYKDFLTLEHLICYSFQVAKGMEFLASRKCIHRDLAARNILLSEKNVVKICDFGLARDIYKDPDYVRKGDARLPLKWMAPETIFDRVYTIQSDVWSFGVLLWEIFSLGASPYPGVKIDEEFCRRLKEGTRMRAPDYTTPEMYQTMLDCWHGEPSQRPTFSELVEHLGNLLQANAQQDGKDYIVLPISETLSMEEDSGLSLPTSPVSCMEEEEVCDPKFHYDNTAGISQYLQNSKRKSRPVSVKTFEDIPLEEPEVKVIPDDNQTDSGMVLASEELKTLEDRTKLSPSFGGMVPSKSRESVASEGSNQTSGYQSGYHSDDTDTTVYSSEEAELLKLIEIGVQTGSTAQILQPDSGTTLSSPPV
How it was run: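 HUVECs were maintained in 1640 medium with 10% FBS. They were treated with graded concentrations for 48 h, PBS-washed and lysed in RIPA buffer. Immunoblots were probed for total and phospho VEGFR2, STAT3, Akt, Erk1 and Src, each at 1:1000. β-actin served as loading control.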

[2] = Toxicity in NOD/SCID BALB/c mouse xenografted with human SiHa cells assessed as toxic effects in liver at 40 mg/kg, po administered for 48 hrs by hematoxylin and eosin staining method; format: organism-based; details: in vivo
[3] = Tmax in Sprague-Dawley rat at 10 mg/kg, iv by HPLC-MS analysis; format: ADME, organism-based; details: in vivo
[4] = Oral bioavailability in Sprague-Dawley rat at 10 mg/kg by HPLC-MS analysis; format: ADME, organism-based; details: in vivo
CDK4/Cyclin D3 = CDK4/Cyclin D3 (Homo sapiens, UniProt P11802); experiment: Inhibition of recombinant full length human CDK4/Cyclin D3 using Rb-fragmen as substrate incubated for 40 mins by [gamma-33P]-ATP based radiometric assay; format: protein-complex assay
[5] = test system: Serine/threonine-protein kinase B-raf (Homo sapiens), P15056 [V600E]; experiment: Inhibition of recombinant human BRAF V599E mutant (416 to end residues) at 1 uM using myelin as substrate incubated for 40 mins in presence of [gamma-33P]-ATP by scintillation counting method relative to control
How it was run: (§1)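 Kinase panel profiling at 1 μM performed by Eurofins KinaseProfiler; percent inhibition reported as mean of two independent experiments.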

[6] = molecular target: Casein kinase 2 (Homo sapiens) (UniProt P67870+P68400+P19784+Q8NEV1); experiment: Inhibition of recombinant full length human CK2 expressed in insect Sf21 cells at 1 uM using CK2 substrate peptide as substrate incubated for 40 mins in presence of [gamma-33P]-ATP by scintillation counting method relative to control; how it was run: as §1
[7] = test system: Hepatocyte growth factor receptor (Homo sapiens), P08581 [Y1248H]; experiment: Inhibition of recombinant human Met Y1248H mutant (974 to end residues) at 1 uM using KKKGQEEEYVFIE as substrate incubated for 40 mins in presence of [gamma-33P]-ATP by scintillation counting method relative to control
Chain of Hepatocyte growth factor receptor (Homo sapiens), P08581 [Y1248H] (P08581 with tags, fused parts or gaps Y1248H): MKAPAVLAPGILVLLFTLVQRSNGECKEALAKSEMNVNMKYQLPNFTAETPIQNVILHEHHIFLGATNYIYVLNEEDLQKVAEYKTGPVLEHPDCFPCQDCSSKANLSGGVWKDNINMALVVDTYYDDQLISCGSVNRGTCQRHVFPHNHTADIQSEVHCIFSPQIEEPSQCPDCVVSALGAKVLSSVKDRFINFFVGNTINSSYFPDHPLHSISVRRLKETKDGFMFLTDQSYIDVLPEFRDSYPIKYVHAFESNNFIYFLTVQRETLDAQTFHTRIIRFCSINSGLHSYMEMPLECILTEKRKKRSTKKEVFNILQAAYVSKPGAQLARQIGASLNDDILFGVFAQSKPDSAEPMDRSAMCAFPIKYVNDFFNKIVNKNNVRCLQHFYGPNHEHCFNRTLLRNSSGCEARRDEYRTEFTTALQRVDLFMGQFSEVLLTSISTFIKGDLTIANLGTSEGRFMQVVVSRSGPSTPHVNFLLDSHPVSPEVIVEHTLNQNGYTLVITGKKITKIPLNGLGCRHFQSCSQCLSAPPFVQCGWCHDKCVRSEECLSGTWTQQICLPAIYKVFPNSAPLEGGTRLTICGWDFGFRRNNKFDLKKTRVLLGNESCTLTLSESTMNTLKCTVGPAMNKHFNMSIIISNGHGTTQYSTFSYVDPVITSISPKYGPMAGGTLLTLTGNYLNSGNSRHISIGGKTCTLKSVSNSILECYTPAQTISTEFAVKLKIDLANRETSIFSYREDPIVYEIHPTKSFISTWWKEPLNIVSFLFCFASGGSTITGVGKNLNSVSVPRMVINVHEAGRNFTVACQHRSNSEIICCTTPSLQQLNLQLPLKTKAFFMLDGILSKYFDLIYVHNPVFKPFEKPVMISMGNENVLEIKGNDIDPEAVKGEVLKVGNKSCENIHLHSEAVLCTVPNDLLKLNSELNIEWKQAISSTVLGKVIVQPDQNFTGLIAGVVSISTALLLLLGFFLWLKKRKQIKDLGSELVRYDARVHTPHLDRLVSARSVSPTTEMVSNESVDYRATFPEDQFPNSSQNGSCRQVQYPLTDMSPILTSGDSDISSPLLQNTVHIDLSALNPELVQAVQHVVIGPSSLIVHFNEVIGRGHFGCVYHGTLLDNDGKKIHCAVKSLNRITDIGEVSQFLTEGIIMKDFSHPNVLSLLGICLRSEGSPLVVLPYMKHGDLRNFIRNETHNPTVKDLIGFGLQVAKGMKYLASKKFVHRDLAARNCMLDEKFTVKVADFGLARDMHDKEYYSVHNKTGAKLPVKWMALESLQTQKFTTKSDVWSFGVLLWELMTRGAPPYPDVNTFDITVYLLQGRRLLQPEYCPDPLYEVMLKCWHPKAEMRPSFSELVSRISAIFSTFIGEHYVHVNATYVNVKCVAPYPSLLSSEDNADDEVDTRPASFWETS

[8] = molecular target: Serine/threonine-protein kinase PAK 1 (Homo sapiens) (UniProt Q13153); experiment: Inhibition of recombinant human PAK1 (150 to end residues) at 1 uM using RRRLSFAEPG as substrate incubated for 40 mins in presence of [gamma-33P]-ATP by scintillation counting method relative to control
Chain of Serine/threonine-protein kinase PAK 1 (Homo sapiens) (Q13153 whole entry): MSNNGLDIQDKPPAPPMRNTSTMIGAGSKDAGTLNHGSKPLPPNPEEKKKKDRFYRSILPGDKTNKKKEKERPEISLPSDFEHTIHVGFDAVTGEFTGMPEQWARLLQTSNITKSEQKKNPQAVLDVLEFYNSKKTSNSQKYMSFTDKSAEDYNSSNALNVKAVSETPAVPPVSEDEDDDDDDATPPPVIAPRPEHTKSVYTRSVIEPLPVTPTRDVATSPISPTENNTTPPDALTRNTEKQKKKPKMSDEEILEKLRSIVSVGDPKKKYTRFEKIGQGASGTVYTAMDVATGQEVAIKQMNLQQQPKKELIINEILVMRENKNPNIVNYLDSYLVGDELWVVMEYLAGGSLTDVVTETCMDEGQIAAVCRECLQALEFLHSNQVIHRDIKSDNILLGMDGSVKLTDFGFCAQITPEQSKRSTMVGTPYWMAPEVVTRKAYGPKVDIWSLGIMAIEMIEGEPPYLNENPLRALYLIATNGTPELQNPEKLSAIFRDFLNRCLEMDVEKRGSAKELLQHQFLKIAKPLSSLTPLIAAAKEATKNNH

[9] = molecular target: Serine-protein kinase ATM (Homo sapiens) (UniProt Q13315); experiment: Inhibition of recombinant human full length ATM at 1 uM using GST-cMyc-p53 as substrate incubated for 40 mins in presence of [gamma-33P]-ATP by scintillation counting method relative to control
[10] = molecular target: RAC-beta serine/threonine-protein kinase (Homo sapiens) (UniProt P31751); experiment: Inhibition of recombinant human PKBbeta (120 to end residues) at 1 uM using GRPRTSSFAEGKK as substrate incubated for 40 mins in presence of [gamma-33P]-ATP by scintillation counting method relative to control
How it was run: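 Tested at a single 1 uM in an outsourced commercial kinase-profiling panel, read as percent inhibition. Each value is the mean of two independent experiments.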

[11] = molecular target: Serine/threonine-protein kinase SIK2 (Homo sapiens) (UniProt Q9H0K1); experiment: Inhibition of recombinant human SIK2 (1 to 276 residues) at 1 uM using KKKVSRSGLYRSPSMPENLNRPR as substrate incubated for 40 mins in presence of [gamma-33P]-ATP by scintillation counting method relative to control
Chain of Serine/threonine-protein kinase SIK2 (Homo sapiens) (Q9H0K1 whole entry, looked up, the tested form may be a part): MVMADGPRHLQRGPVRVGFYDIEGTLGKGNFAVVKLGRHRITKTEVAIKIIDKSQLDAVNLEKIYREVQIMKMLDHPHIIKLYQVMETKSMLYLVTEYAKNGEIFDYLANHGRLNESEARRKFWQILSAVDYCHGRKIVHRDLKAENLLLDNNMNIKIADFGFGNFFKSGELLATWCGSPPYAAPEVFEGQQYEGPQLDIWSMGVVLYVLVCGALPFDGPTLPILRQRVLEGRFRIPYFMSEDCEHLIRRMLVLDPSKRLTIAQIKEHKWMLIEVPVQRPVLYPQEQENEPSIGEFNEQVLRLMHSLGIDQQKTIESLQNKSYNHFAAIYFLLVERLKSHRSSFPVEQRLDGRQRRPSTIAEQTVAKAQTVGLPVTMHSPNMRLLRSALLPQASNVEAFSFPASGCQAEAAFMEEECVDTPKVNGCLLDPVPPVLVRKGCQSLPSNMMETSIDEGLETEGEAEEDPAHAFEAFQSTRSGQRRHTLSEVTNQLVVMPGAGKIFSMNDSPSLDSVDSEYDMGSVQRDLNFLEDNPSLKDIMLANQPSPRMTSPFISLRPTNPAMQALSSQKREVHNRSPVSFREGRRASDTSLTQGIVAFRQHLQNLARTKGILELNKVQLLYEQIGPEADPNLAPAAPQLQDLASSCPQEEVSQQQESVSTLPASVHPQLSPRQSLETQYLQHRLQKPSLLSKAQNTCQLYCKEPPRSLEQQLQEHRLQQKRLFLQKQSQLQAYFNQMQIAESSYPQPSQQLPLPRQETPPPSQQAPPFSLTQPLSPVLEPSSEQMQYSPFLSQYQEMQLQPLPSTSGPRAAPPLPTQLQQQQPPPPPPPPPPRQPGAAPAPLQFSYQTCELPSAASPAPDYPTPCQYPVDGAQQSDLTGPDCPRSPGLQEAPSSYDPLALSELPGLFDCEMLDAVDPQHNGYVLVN

[12] = molecular target: Tyrosine-protein kinase SYK (Homo sapiens) (UniProt P43405); experiment: Inhibition of recombinant human full length SYK at 1 uM using poly(Glu, Tyr) 4:1 as substrate incubated for 40 mins in presence of [gamma-33P]-ATP by scintillation counting method relative to control
[13] = molecular target: TGF-beta receptor type-1 (Homo sapiens) (UniProt P36897); experiment: Inhibition of recombinant human TGFBR1 (200 to end residues) at 1 uM using casein as substrate incubated for 40 mins in presence of [gamma-33P]-ATP by scintillation counting method relative to control
[14] = molecular target: Serine/threonine-protein kinase tousled-like 1 (Homo sapiens) (UniProt Q9UKI8); experiment: Inhibition of recombinant human full length TLK1 at 1 uM using casein as substrate incubated for 40 mins in presence of [gamma-33P]-ATP by scintillation counting method relative to control
[15] = molecular target: Tyrosine-protein kinase ZAP-70 (Homo sapiens) (UniProt P43403); experiment: Inhibition of recombinant human full length ZAP70 at 1 uM using poly(Glu, Tyr) 4:1 as substrate incubated for 40 mins in presence of [gamma-33P]-ATP by scintillation counting method relative to control
Chain of Tyrosine-protein kinase ZAP-70 (Homo sapiens) (P43403 whole entry): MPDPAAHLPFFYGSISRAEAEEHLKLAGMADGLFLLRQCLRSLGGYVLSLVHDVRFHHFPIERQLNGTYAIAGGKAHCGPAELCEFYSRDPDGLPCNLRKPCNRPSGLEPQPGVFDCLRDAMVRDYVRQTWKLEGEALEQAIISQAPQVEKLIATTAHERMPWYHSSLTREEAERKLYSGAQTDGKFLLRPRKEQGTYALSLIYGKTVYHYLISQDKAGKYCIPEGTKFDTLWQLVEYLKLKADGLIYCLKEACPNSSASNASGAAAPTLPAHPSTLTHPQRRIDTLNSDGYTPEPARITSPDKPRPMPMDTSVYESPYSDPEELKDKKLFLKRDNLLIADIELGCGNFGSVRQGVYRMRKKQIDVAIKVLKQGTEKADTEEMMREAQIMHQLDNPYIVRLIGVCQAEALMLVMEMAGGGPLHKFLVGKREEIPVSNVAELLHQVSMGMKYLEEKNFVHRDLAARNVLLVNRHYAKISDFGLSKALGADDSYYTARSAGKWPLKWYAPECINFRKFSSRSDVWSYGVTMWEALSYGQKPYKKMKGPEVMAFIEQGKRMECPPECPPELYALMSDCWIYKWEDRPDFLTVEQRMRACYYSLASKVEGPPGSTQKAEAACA

SiHa = experiment: Induction of cell cycle arrest in human SiHa cells assessed as decrease in cell accumulation in S phase at 40 to 80 nM incubated for 36 hrs by propidium iodide staining based flow cytometry; format: functional
How it was run: (§2)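 Cells were treated with graded concentrations for 36 h, then fixed overnight in 70% ice-cold ethanol at 4°C and resuspended in PBS. Staining used 50 µg/ml PI plus 5 µg/ml RNase at 37°C for 30 min. DNA content was analysed by FACS to give G0/G1, S and G2/M fractions.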

HeLa [16] = experiment: Induction of cell cycle arrest in human HeLa cells assessed as decrease in accumulation in S phase at 40 to 80 nM incubated for 36 hrs by propidium iodide staining based flow cytometry; format: functional; how it was run: as §2
[17] = Toxicity in NOD/SCID BALB/c mouse xenografted with human SiHa cells assessed as effect on blood parameter by measuring PDW at 40 mg/kg, po administered once two days for 4 times by hematology analyzer; format: organism-based; details: in vivo
[18] = Toxicity in BALB/c mouse assessed as effect on blood parameter by measuring RBC content at 40 mg/kg, po administered once two days for 4 times by hematology analyzer; details: in vivo
T47D = experiment: Induction of apoptosis in human T47D cells assessed as decrease in Bcl2 expression at 40 nM incubated for 48 hrs by Western blot analysis; format: functional, cell-based
How it was run: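 Cancer cells were exposed to graded concentrations for 48 h, washed three times in PBS and lysed in RIPA buffer. Immunoblots were probed with anti-Rb, anti-phospho-Rb, anti-Ki67 and anti-Bcl-2, each at 1:1000. β-actin served as loading control.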

HeLa [19] = experiment: Induction of apoptosis in human HeLa cells assessed as decrease in Bcl2 expression at 80 nM incubated for 48 hrs by Western blot analysis; format: functional, cell-based
How it was run: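 Cells were treated for 48 h, washed three times with PBS, and lysed in RIPA buffer. Immunoblots used anti-Rb, anti-phospho-Rb, anti-Ki67 and anti-Bcl-2 (each 1:1000), with β-actin as loading control.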

[20] = molecular target: T1, Vascular endothelial growth factor receptor 2; details: HUVEC, 40 nM

Compound: Cc1ccc(NC(=O)C2(C(=O)Nc3ccc(Nc4ncc(F)c(-c5cc(F)c6nc(C)n(C(C)C)c6c5)n4)cc3)CC2)cc1
inhibition [1]: Active
Activity [2]: Non-Toxic
Tmax [3]: 5 min
bioavailability [4]: 60%
IC50 (CDK4/Cyclin D3): 46 nM
inhibition [5]: 45%
inhibition [6]: 56%
inhibition [7]: 40%
inhibition [8]: 52%
inhibition [9]: 2%
inhibition [10]: 0%
inhibition [11]: 43%
inhibition [12]: 49%
inhibition [13]: 6%
inhibition [14]: 31%
inhibition [15]: 11%
Activity (SiHa): Active
Activity (HeLa [16]): Active
Activity [17]: Non-Toxic
Activity [18]: Non-Toxic

inhibition [20]: Active
Compound: COc1cc2nccc(Oc3ccc(NC(=O)C4(C(=O)Nc5ccc(F)cc5)CC4)cc3)c2cc1OC [CABOZANTINIB]
Activity (T47D): Active
Activity (HeLa [19]): Active
